# Reference: the M2OR odorant receptor database
# Key:
# Settings in all cases: stereoisomer not certain
# [1] = molecular target: T1, OR51B5 (Homo sapiens) (UniProt Q9H339)
# T1 sequence (whole entry): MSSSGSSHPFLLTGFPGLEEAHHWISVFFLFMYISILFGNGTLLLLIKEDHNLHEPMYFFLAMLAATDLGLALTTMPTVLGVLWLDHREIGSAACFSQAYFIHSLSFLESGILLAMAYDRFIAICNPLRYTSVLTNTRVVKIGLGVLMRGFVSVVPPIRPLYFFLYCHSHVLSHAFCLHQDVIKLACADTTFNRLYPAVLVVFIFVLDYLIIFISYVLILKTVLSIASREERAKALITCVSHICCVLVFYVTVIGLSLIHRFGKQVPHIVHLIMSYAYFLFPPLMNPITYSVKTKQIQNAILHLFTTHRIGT
# In short: (§1)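 Each entry records the cell line, G-protein, co-transfected protein and tags used. Methods varied with the source, often transient luciferase assays in mammalian cell lines. A receptor–molecule pair is called responsive (active) if the original authors judged its signal statistically different from baseline and non-responsive (inactive) otherwise.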
# [2] = molecular target: T2, OR51E1 (Homo sapiens) (UniProt Q8TCB6)
# T2 sequence (whole entry): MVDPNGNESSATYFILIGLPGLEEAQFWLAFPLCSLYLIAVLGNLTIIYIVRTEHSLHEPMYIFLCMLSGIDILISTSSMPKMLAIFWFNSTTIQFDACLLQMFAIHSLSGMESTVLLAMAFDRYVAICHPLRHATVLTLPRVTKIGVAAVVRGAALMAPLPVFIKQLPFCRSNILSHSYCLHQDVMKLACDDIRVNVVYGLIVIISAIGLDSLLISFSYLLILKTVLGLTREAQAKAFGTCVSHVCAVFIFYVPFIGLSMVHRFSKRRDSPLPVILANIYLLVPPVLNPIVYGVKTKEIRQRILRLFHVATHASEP
# In short: as §1
# [3] = molecular target: T3, OR51E2 (Homo sapiens) (UniProt Q9H255)
# T3 sequence (whole entry): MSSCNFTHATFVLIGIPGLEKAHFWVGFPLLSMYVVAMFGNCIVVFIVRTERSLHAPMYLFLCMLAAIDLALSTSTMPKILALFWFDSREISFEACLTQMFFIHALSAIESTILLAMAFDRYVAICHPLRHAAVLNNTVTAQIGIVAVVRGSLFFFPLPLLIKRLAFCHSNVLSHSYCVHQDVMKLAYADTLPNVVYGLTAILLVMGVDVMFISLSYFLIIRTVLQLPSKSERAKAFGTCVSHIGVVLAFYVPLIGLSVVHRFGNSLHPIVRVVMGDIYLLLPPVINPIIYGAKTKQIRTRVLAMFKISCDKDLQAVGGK
# In short: as §1
compound,measurement,setting,value
CCCCCCCCCCCC(=O)O,odorant receptor agonist call,[1],active
same,odorant receptor agonist call,[2],inactive
Cc1cnc(C)cn1,odorant receptor agonist call,[1],inactive
CCCCCCCCCCCCO,odorant receptor agonist call,[1],inactive
CCCCCCCCCC(=O)OC,odorant receptor agonist call,[1],inactive
CCCCCCCCCCCCCCCC(=O)[O-].[H+],odorant receptor agonist call,[1],inactive
same,odorant receptor agonist call,[2],inactive
CCC(=O)O,odorant receptor agonist call,[1],inactive
same,odorant receptor agonist call,[2],inactive
same,odorant receptor agonist call,[3],active
Cc1ccc(C(C)C)cc1,odorant receptor agonist call,[1],inactive
CCCCCCCC(=O)OC,odorant receptor agonist call,[1],inactive
CCCCCCCCCCCCCCC(=O)O,odorant receptor agonist call,[1],inactive
CCCC(C)C(=O)O (centres undefined),odorant receptor agonist call,[2],active
CC1=CCC2CC1C2(C)C (centres undefined),odorant receptor agonist call,[1],inactive
CC(=O)OCc1ccccc1,odorant receptor agonist call,[2],inactive
same,odorant receptor agonist call,[3],inactive
CCCCCC(=O)CC,odorant receptor agonist call,[2],inactive
same,odorant receptor agonist call,[3],inactive
CCCCCCCCCCCC(=O)OC,odorant receptor agonist call,[1],inactive
CCCCCCCCCCCCCCCC(=O)OCC,odorant receptor agonist call,[1],inactive
CCC(O)CC,odorant receptor agonist call,[1],inactive
CC(C=O)Cc1ccc(C(C)(C)C)cc1 (centres undefined),odorant receptor agonist call,[1],inactive
CCCO,odorant receptor agonist call,[1],inactive
CCCCCCC(=O)[O-].[H+],odorant receptor agonist call,[1],inactive
same,odorant receptor agonist call,[2],inactive
same,odorant receptor agonist call,[3],inactive
O=C([O-])c1ccccc1.[H+],odorant receptor agonist call,[2],inactive
CCCCCCCCCCCCCCCCCC(=O)OC,odorant receptor agonist call,[1],inactive
CCCCCCCC(=O)[O-].[H+],odorant receptor agonist call,[1],inactive
same,odorant receptor agonist call,[2],inactive
same,odorant receptor agonist call,[3],inactive
CCCCCCCCCCCC(=O)OCC,odorant receptor agonist call,[1],inactive
CCCCCCCCCC(=O)OCC,odorant receptor agonist call,[1],inactive
C=CCOC(=O)CCCCCC,odorant receptor agonist call,[2],inactive
same,odorant receptor agonist call,[3],inactive
CCC(C)CC(=O)O (centres undefined),odorant receptor agonist call,[2],active
CCCCCCCCO,odorant receptor agonist call,[1],inactive
same,odorant receptor agonist call,[2],inactive
same,odorant receptor agonist call,[3],inactive
O=C1Cc2ccccc2O1,odorant receptor agonist call,[2],inactive
same,odorant receptor agonist call,[3],inactive
CCCCCCCCCCCCCC(=O)OCC,odorant receptor agonist call,[1],inactive
O=C([O-])CC(O)(CC(=O)O)C(=O)[O-].[H+].[H+],odorant receptor agonist call,[2],inactive
